Assay outcomes: PubChem, Johns Hopkins Ion Channel Center
Shown are actives, neighbours in structure and some others; about 3.7% of the full set was active somewhere.
KCNQ1 block = inhibitors of human KCNQ1 channel, primary screen, cell-based, thallium flux, high-throughput. Potassium voltage-gated channel subfamily KQT member 1 (Homo sapiens), P51787. CHO-K1 KCNQ1, FluxOR thallium flux fluorescence; stronger effect = higher value. B-score at 10 µM. hit rate 1.3% among 310,000;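 active = compounds whose thallium flux B-score, printed positive for inhibition, exceeds three library SD while starting fluorescence stays within three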;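 note: channel opened by potassium depolarization with thallium stimulus after 20 min compound exposure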
hERG protect = hERG rescue from dofetilide block, primary screen, cell-based, CHO-hERG, FluxOR thallium flux, dofetilide IC70 | hit rate 0.51% among 310,000 | dofetilide IC70 present | AID 1511, 2009 | Voltage-gated inwardly rectifying potassium channel KCNH2 (Homo sapiens), Q12809 | activation (rescue from dofetilide block), less the hit threshold, % at 10 µM;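 active = activation above the mean of controls blocked by dofetilide plus 5 SD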;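 note: thallium influx through hERG after potassium depolarization seen as dye fluorescence rise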
Target sequence (Q12809 whole entry, looked up): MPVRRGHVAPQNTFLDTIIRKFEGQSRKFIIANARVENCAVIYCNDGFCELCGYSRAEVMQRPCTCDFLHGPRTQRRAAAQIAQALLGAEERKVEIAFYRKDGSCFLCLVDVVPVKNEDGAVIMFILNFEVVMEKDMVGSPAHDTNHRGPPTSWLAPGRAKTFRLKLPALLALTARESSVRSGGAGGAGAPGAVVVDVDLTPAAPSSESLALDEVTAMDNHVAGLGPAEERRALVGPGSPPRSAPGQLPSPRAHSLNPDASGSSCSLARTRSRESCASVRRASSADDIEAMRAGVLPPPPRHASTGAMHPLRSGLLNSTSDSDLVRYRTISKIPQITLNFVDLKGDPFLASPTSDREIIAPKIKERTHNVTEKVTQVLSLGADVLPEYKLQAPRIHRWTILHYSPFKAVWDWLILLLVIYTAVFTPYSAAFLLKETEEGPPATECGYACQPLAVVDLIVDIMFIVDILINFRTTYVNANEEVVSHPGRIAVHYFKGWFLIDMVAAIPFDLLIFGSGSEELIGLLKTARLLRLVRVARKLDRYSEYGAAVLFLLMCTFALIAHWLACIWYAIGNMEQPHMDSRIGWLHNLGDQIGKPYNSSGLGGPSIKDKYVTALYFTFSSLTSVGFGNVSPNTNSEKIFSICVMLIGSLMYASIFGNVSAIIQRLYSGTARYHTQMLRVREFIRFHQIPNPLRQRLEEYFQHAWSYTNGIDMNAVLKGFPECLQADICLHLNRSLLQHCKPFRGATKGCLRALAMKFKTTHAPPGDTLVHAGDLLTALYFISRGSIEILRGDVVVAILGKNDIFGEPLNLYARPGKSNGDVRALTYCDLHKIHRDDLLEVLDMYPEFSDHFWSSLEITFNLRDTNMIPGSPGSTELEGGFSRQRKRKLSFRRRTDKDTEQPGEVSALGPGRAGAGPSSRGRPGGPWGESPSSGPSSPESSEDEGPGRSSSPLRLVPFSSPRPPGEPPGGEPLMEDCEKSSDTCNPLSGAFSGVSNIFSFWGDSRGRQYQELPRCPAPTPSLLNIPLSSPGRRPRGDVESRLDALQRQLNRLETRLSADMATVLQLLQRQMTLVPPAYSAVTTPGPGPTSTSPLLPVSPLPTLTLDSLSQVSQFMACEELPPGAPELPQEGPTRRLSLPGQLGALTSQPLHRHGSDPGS
Kir21 inh = inhibitors of mouse Kir2.1 inward-rectifier potassium channel; HEK293-Kir2.1, FluxOR thallium flux fluorescence; stronger effect = lower value; B-score at 10 µM; hit rate 0.85% among 310,000; AID 1672, 2009;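 active = fluorescence ratio B-score at or below minus 3 SD of library scores, with starting-brightness B-score within 2 SD, cut at about -4.2 in these data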;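 note: channel flux triggered by added potassium and thallium sulfate stimulus; B-score of peak minus minimum fluorescence over baseline after thallium stimulus; more negative B-score means stronger Kir2.1 block with less thallium influx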
KCNQ1 pot = potentiators or activators of KCNQ1 channel, primary screen, cell-based, thallium flux, high-throughput; Potassium voltage-gated channel subfamily KQT member 1 (Homo sapiens), P51787; CHO-K1 KCNQ1, thallium flux FluxOR fluorescence; stronger effect = higher value; hit rate 0.35% among 310,000; B-score at 10 µM;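 active = fluorescence ratio B-score, a plate-corrected score, at least three library SD, with initial intensity B-score within 5 SD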
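Doses: Single concentration per compound, DMSO matched to controls | Test system: KCNQ1-transfected CHO-K1 cells | Timing: 90 min dye loading and 20 min compound exposure, both at room temperature | Measured by: Kinetic FluxOR thallium fluorescence, 10-s 1-Hz baseline, 110-s post-stimulus read | Medium: Assay buffer with matched DMSO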
KCNK9 block = KCNK9 potassium channel inhibitors, primary screen, HEK293 cells, thallium flux. FluxOR thallium flux fluorescence; stronger effect = lower value. hit rate 1.2% among 310,000. B-score at 10 µM;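 active = ratio B-score over 3 SD below the library mean, with starting fluorescence within 5 SD of its mean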;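 note: negative B-score means less thallium flux so channel inhibition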
KCNK3 block = human KCNK3 channel inhibitors, primary screen, CHO cells, FluxOR thallium flux, B-score | Potassium channel subfamily K member 3 (Homo sapiens), O14649 | FluxOR fluorescence; stronger effect = lower value | B-score at 10 µM | hit rate 0.84% among 340,000;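 active = B-score under library mean minus 4 SD, starting fluorescence ratio at most library mean plus 5 SD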;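 note: more negative B-score means stronger inhibition of thallium flux through KCNK3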
KCNK3 confirm = retest of human KCNK3 channel inhibitors, confirmation, CHO cells, FluxOR thallium flux, triplicate; shares compounds with KCNK3 block; FluxOR fluorescence; 0% buffer, 100% carvedilol maximal block; ratio percent of control, % at 10 µM; hit rate 99% among 2,400; AID 651638, 2012;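 active = ratio percent of control, averaged over triplicates, above buffer control mean plus 5 SD, cut at about 64% in these data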;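 note: ratio is the fluorescence rise from min to max over baseline after thallium stimulus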
KCNK3 noninduced = thallium flux inhibition in non-induced cells, primary screen, counter-screen for KCNK3 inhibitor project, cell-based, non-induced KCNK3 line, FluxOR thallium, triplicate. shares compounds with KCNK3 block. non-induced KCNK3 parental cells; stronger effect = lower value. thallium flux ratio (lower = more inhibition) at 10 µM. hit rate 40% among 2,400;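 active = thallium flux ratio, averaged over three wells, more than 5 SD below the buffer control mean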;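 note: host cells are CHO cells without KCNK3 induction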
Hits are given with their value; - = inactive; . = no result shown.

SMILES | KCNQ1 block | hERG protect | Kir21 inh | KCNQ1 pot | KCNK9 block | KCNK3 block | KCNK3 confirm | KCNK3 noninduced
COc1ccc(OC)c(-c2csc(NC(=O)Cc3ccc(F)cc3)n2)c1 | - | - | - | - | - | -11.2 | 114.0 | -
O=C(/C=C/c1ccncc1)c1cc(Cl)ccc1O | - | - | - | - | - | - | . | .
O=S(=O)(c1ccccc1)N1CCN=C1SCc1c(F)cccc1Cl | - | - | - | - | - | -11.3 | 121.3 | 0.139
O=C(Nc1cccc(S(=O)(=O)c2cccc(NC(=O)c3ccco3)c2)c1)c1ccco1 | - | - | - | - | - | -9.4 | 136 | 0.14
O=C(NC(=S)Nc1cc(Cl)ccc1N1CCOCC1)c1ccc(-c2cccc(Cl)c2)o1 | - | - | - | - | - | - | . | .
CN1CCN(CCCNC(=O)c2ccc(/C=C3/Sc4ccccc4N(Cc4cccc(Cl)c4)C3=O)cc2)CC1 | 11 | - | - | - | -7.15 | -9.42 | 117.7 | -
CC1CCN(c2ccc3nnc(CCC(=O)N4CCCCC4)n3n2)CC1 | - | - | - | - | - | - | . | .
Cc1ccccc1-c1nnn(Cc2ccc(F)cc2Cl)n1 | - | - | - | - | - | -9.04 | 101.3 | -
COC(=O)c1cc(OC(=O)CCc2ccc(OC)c(OC)c2)cc(C(=O)OC)c1 | - | - | - | - | - | - | . | .
c1ccc(CNc2ncnc3sccc23)cc1 | - | - | - | - | - | - | . | .
CCOP(=O)(OCC)c1nc(-c2cccc3ccccc23)oc1NCc1ccc(OC)cc1 | - | - | - | - | - | -11 | 107 | 0.16
COc1ccccc1/C=N/NC(=O)c1cccc(NC(=O)c2ccccc2Cl)c1 | - | - | - | - | -7.1 | -9.5 | 100 | -
Clc1ccc(C2Nc3ccccc3-n3cccc32)cc1 (stereo not drawn) | - | - | - | - | - | -12.7 | 114.0 | 0.156
O=C(/C=C/c1ccc([N+](=O)[O-])cc1)c1ccccc(=O)c1O | . | . | . | . | . | - | . | .
c1ccc(CN2CCC(Nc3nc(-c4cccs4)nc4ccccc34)CC2)cc1 | - | - | - | - | - | -10 | 126.0 | 0.14
CC1(C)C2CCC1(CS(=O)(=O)NC(CC(=O)O)c1cccc(Br)c1)C(=O)C2 (stereo not drawn) | - | - | - | - | - | - | . | .
O=C(O)c1ccc(COc2ccc(Cl)cc2)o1 | - | - | - | - | - | - | . | .
O=C(CN1C(=O)NC2(CCCCC2)C1=O)N1CCN(c2ncccn2)CC1 | . | . | . | . | . | - | . | .
CC(=O)c1ccc(C(=O)Nc2ccc3c(c2)C(=O)NC3=O)cc1 | - | - | - | - | - | - | . | .
COc1cccc(C(=O)Nc2cccc(NC(=O)c3ccccc3Cl)c2)c1 | - | - | - | - | - | -12 | 96 | -
Cc1ccc(OCCSc2nc3ccccc3n2CCC(=O)O)cc1 | - | - | - | - | - | - | . | .
c1ccc(-c2nc(-c3ccco3)n3ccccc23)cc1 | - | - | - | - | - | -9.75 | 116.0 | 0.148
O=C(N/N=C/c1c[nH]c2ccccc12)c1ccn(Cc2ccc(Cl)cc2Cl)n1 | - | - | - | - | - | -9.3 | 106 | 0.15
CCN1CCN(C(=O)c2ccc3c(c2)c(C)c(C)n3Cc2ccccc2)CC1 | - | - | - | - | - | - | . | .
CCOC(=O)c1nc(NCc2cccc(OC)c2)c2ccccc2n1 | - | - | - | - | - | - | . | .
SMILES | KCNQ1 block | hERG protect | Kir21 inh | KCNQ1 pot | KCNK9 block | KCNK3 block | KCNK3 confirm | KCNK3 noninduced
COc1ccc(-c2csc3ncnc(N4CCN(S(=O)(=O)c5ccc(C)cc5)CC4)c23)cc1 | - | - | - | - | - | - | . | .
CCOC(=O)c1c(CSC(=N)N)n(-c2ccccc2)c2cc(Br)c(OC(C)=O)cc12 | - | - | -4.5 | - | - | -10 | 129 | 0.14
CCOc1ccc(C2c3c(oc4ccccc4c3=O)C(=O)N2c2ccc(C)cn2)cc1OC (stereo not drawn) | - | - | - | - | - | -11 | 99 | -
CCOC(=O)c1c(NC(=O)C2COc3ccccc3O2)sc(C)c1C (stereo not drawn) | - | - | - | - | - | -8.82 | 107.3 | 0.141
CC1Cc2ccccc2N1C(=O)COc1ccc2c(c1)OCO2 (stereo not drawn) | - | - | - | - | - | - | . | .
O=C(NCc1ccncc1)Nc1cccc(Cl)c1 | - | - | - | - | - | - | . | .
C=CCn1c(SCC(=O)c2cccs2)nc2sc(CC)cc2c1=O | - | - | - | - | - | -10.8 | 127.7 | -
COc1ccc(C(=O)C2CCN(C(=O)c3ccc(F)cc3)CC2)cc1 | - | - | - | - | - | - | . | .
Fc1ccc(CNC(=S)NCc2cccc(Cl)c2)cc1 | - | - | -4.37 | - | - | -9.43 | 113.3 | -
O=C(CNC(=O)c1ccc(Br)cc1)NCc1cccnc1 | - | - | - | - | - | - | . | .
COc1ccc(-n2nc(C(=O)NCC(=O)N3CCN(c4ccccn4)CC3)c3ccccc3c2=O)cc1Cl | - | - | - | - | - | - | . | .
Nc1n[nH]c(CO)n1 | - | - | - | - | - | - | . | .
O=c1cc(CSc2nc3ccccc3[nH]2)c2ccccc2[nH]1 | - | - | - | - | - | - | . | .
O=C(Nc1ccccc1)Nc1cccc(C(F)(F)F)c1 | - | - | - | - | - | - | . | .
COc1ccc(C(=O)C2CCCN(S(=O)(=O)c3ccc(C(C)=O)cc3)C2)c(C)c1 (stereo not drawn) | - | - | - | - | - | -10.1 | 119.7 | 0.153
O=C(COc1cccc(NC(=O)c2cccc([N+](=O)[O-])c2)c1)c1ccc(Br)cc1 | - | - | - | - | - | -11 | 96 | 0.15
O=C(CN1CCCN(S(=O)(=O)c2ccc(F)cc2)CC1)Nc1cccc(F)c1 | - | - | - | - | -6.7 | -12 | 92 | -
Cc1ccc(C(=O)CSc2cc(C)nc(SCC(=O)c3ccccc3)n2)cc1 | - | - | - | - | - | -9.02 | 112.3 | -
Cc1ccc(NC(=O)/C=C/c2ccco2)cc1S(=O)(=O)N1CCCCCC1 | - | - | - | - | - | -9.39 | 124.0 | 0.121
COc1cccc(-n2cnc3sc(C)c(C)c3c2=O)c1 | - | - | - | - | - | - | . | .
